{
  "source": "ChEMBL document CHEMBL1130145",
  "about": "“Synthesis, anti-human immunodeficiency virus and anti-hepatitis B virus activities of novel oxaselenolane nucleosides” (J Med Chem, 1997)",
  "key": {"CCRF-CEM": {"system": "CCRF-CEM", "test": "The cytotoxicity against CEM cells", "format": "functional, cell-based", "details": "Homo sapiens", "in_short": "(§1)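 Cytotoxicity tested at concentrations up to 100 μM in PBM, CEM and Vero cells.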"}, "[1]": {"test": "In vitro anti-HIV activity in peripheral blood mononuclear cells.", "format": "functional", "in_short": "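Antiviral assay in primary lymphocytes (peripheral blood mononuclear cells) infected with HIV-1; activity reported as EC50.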"}, "[2]": {"test": "Toxic activity against VERO cells.", "format": "toxicity, cell-based", "details": "Chlorocebus sabaeus", "in_short": "as §1"}, "[3]": {"test": "Toxic activity against peripheral blood mononuclear cells.", "format": "toxicity", "in_short": "as §1"}, "HepG2": {"system": "HepG2", "test": "In vitro effective concentration against hepatitis B virus was determined in 2.2.15 cells", "format": "functional, cell-based", "details": "Homo sapiens"}},
  "data": [
    {"compound": "Nc1ccn([C@@H]2C[Se][C@@H](CO)O2)c(=O)n1", "values": [
      {"measurement": "IC50", "setting": "CCRF-CEM", "value": "> 100", "unit": "µM"},
      {"measurement": "EC50", "setting": "[1]", "value": 2.4, "unit": "µM"},
      {"measurement": "IC50", "setting": "[2]", "value": "> 100", "unit": "µM"},
      {"measurement": "IC50", "setting": "[3]", "value": "> 100", "unit": "µM"}
    ]},
    {"compound": "Nc1nc(=O)n([C@@H]2C[Se][C@@H](CO)O2)cc1F", "values": [
      {"measurement": "IC50", "setting": "CCRF-CEM", "value": "> 100", "unit": "µM"},
      {"measurement": "EC50", "setting": "[1]", "value": "> 10", "unit": "µM"},
      {"measurement": "IC50", "setting": "[2]", "value": "> 100", "unit": "µM"},
      {"measurement": "IC50", "setting": "[3]", "value": "> 100", "unit": "µM"}
    ]},
    {"compound": "Nc1nc(=O)n([C@H]2C[Se][C@@H](CO)O2)cc1F", "values": [
      {"measurement": "IC50", "setting": "CCRF-CEM", "value": "> 100", "unit": "µM"},
      {"measurement": "EC50", "setting": "[1]", "value": 0.51, "unit": "µM"},
      {"measurement": "IC50", "setting": "[2]", "value": "> 100", "unit": "µM"},
      {"measurement": "EC50", "setting": "HepG2", "value": 1.2, "unit": "µM"},
      {"measurement": "IC50", "setting": "[3]", "value": "> 100", "unit": "µM"}
    ]},
    {"compound": "Nc1ccn([C@H]2C[Se][C@@H](CO)O2)c(=O)n1", "values": [
      {"measurement": "IC50", "setting": "CCRF-CEM", "value": "> 100", "unit": "µM"},
      {"measurement": "EC50", "setting": "[1]", "value": 0.88, "unit": "µM"},
      {"measurement": "IC50", "setting": "[2]", "value": "> 100", "unit": "µM"},
      {"measurement": "EC50", "setting": "HepG2", "value": 1.2, "unit": "µM"},
      {"measurement": "IC50", "setting": "[3]", "value": "> 100", "unit": "µM"}
    ]},
    {"compound": "Nc1ccn([C@@H]2CSC(CO)O2)c(=O)n1", "note": "(single isomer, unassigned) [LAMIVUDINE]", "values": [
      {"measurement": "IC50", "setting": "CCRF-CEM", "value": "> 100", "unit": "µM"},
      {"measurement": "EC50", "setting": "[1]", "value": 0.07, "unit": "µM"},
      {"measurement": "IC50", "setting": "[2]", "value": "> 100", "unit": "µM"},
      {"measurement": "EC50", "setting": "HepG2", "value": 0.008, "unit": "µM"},
      {"measurement": "IC50", "setting": "[3]", "value": "> 100", "unit": "µM"}
    ]}
  ]
}
